Tested on: MS2 coat protein
Assay: apparent Kd, MS2 coat protein; higher = weaker binding; RNA-MaP array; tryptophan 2.4 mM where present
Summary of the method: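 The apparent Kd is reported as the median of filtered per-cluster binding-curve fits. To get these curves, designs transcribed by stalled E. coli RNA polymerase on Illumina sequencing-chip clusters were titrated with SNAP-549-labelled MS2 coat protein from 0.7 or 1.5 nM, doubling to 3 µM. Titrations were run without and then with constant ligand in 100 mM Tris-HCl pH 7.5, 80 mM KCl, 4 mM MgCl2, BSA, DTT, yeast tRNA and Tween-20, and green signal was normalised to red-channel RNA signal and control-cluster median Fmax.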

[1] = designed as: ON switch for tryptophan, no ligand
[2] = ligand present: tryptophan, designed as: ON switch for tryptophan
[3] = designed as: OFF switch for tryptophan, no ligand
[4] = ligand present: tryptophan, designed as: OFF switch for tryptophan

| Sequence | apparent Kd [1] [nM] | apparent Kd [2] [nM] | apparent Kd [3] [nM] | apparent Kd [4] [nM] |
| --- | --- | --- | --- | --- |
| AGCCACUCGAGUGAUCCUCACGAGUGGCAACGAGGACCGGUACGGCCGCCACUCGAAUAAACAUGAGGAUCACCCAUGUAAUAAU | 70.5 | 49.1 |  |  |
| ACAUGAGGAUCACCCAUGUUAAACAGGGUGCGAGGACCGGUACGGCCGCCACUCGGACAUUAUUACGAGUGAAUGGCAACGAUGU |  |  | 15.8 | 15.4 |
| CUAAAUAUAACGGCCGCCACUUACUCAUGAGGUAACAACAUGAGGAUCACCCAUGUUUGAGGAUCAAGGACCGGGUUAUAUUUAG | 25.6 | 19 |  |  |
| AUAUAUACAUGAGGAUCACCCAUGUUAUUUCGAGGACCGGUACGGCCGCCACUCGAUAGAGUAGAAGUAACAUUUGUUAGAUGUA | 19.7 | 13.9 |  |  |
| AGAGCAUUGACGGCCGCCACUCAUGUCACAUGAGGAUCACCCAUGUGAUGGGUGAUAGCCCGGUUGAGGACCGGGUCAAUGCUCA | 18.8 | 19.4 |  |  |
| AAGACAUGAGGAUCACCCAUGUCGUCUACACGAGGACCGGUACGGCCGCCACUCGUUUGCCAAUGAGCGCAUGCGGCCUGGGUAU |  |  | 13.3 | 24.1 |
| GCUAGGUCAUCGGCCGCCACUAACGAUGGCUCCGACAUGAGGAUCACCCAUGUGCCACAUGCGCAUAGGACCGGGAUGACCUAGC | 18.5 | 14.3 |  |  |
| GAGUAGAGGACGGCCGCCACUAAACAUGAGGAUCACCCAUGUCGUGAUCCGUUACCUAGGGUAGAUAGGACCGGGUCAUGUAGUC |  |  | 59.3 | 45.9 |
| UUCACAUGGUAUGAAUAUACAUAUAAGAAACGAGGACCGGUACGGCCGCCACUCGUGCCGGAAACAUGAGGAUCACCCAUGUGUU |  |  | 63.5 | 58.5 |
| AAUGAGUGGUGGUCAAACAUGGGUGAUCAACGAGGACCGGUACGGCCGCCACUCGAUAACAUGAGGAUCACCCAUGUAAUAAUAA |  |  | 234 | 202 |
| AGCCACUCGAGUGAUCCUCACGAGUGGCUACGAGGACCGGUACGGCCGCCACUCGAAUUAACAUGAGGAUCACCCAUGUAAUCAC | 65.5 | 50.2 |  |  |
| AUAUAUACAUGAGGAUCACCCAUGUUAUUUCGAGGACCGGUACGGCCGCCACUCGAUAGAGUAGAAGUAAAUUUUAAUUCAUGUA | 14.3 | 14.1 |  |  |
| UACUUGCUGACGGCCGCCACUAGUACAUGAGGAUCACCCAUGUACGGUCGCCCGGUGUGAUCCACUAGGACCGGGUCAGCAAGAU |  |  | 38.3 | 124 |
| AACACAUGAGGAUCACCCAUGUCCAUGUACCGAGGACCGGUACGGCCGCCACUCGACAUGAGGAUCACCCAUGUUCCAUGUUGUC | 108 | 149 |  |  |
| GGCACAUAGUCGGCCGCCACUAGAUUUUAGUGGAAUAACAUGAGGAUCACCCAUGUAUUUGGGACUAGGACCGGGACUAUGUGCC |  |  | 32.8 | 22.2 |
| ACUACAAAGUAGUAUAUACGAAAGUAUAGACGAGGACCGGUACGGCCGCCACUCGGUACCGGAAACACAUGAGGAUCACCCAUGU |  |  | 20.6 | 17.6 |
| GACUAUAUGAUAUGUCAGAAAUCCUCGAAACGAGGACCGGUACGGCCGCCACUCGAGUGAUAAACAUGAGGAUCACCCAUGUAAA |  |  | 22.5 | 51.9 |
| AAUCAUGAAAACAUGACAUGAGGAUCACUCCGAGGACCGGUACGGCCGCCACUCGCGAGGAGGCACAUGAGGAUCACCCAUGUUA | 69 | 82.7 |  |  |
| AUGCAGAACACGGCCGCCACUCCAUGUAUACAUGAGGAUCACCCAUGUAAUUUGUAUUUUUUAUAGAGGACCGGGUGAAAUGCAA | 33.5 | 18.2 |  |  |
| AAUGUAUGGCACAUGAGGAUCACCCAUGUGCGAGGACCGGUACGGCCGCCACUCGGUCCUGGGAUCUUAAUACUAUACAUUAAUG |  |  | 10.9 | 28.2 |

| Sequence | apparent Kd [1] [nM] | apparent Kd [2] [nM] | apparent Kd [3] [nM] | apparent Kd [4] [nM] |
| --- | --- | --- | --- | --- |
| CGAGUGAGUUCAAUCGAAUAACGGUUUUCGCGAGGACCGGUACGGCCGCCACUCGUGUGAUAUCACACAUGAGGAUCACCCAUGU | 37.9 | 31.6 |  |  |
| GCCGCGGCCGGAAUAAACAUGGGUAAAUAACGAGGACCGGUACGGCCGCCACUCGAGAUAAAUAACAUGAGGAUCACCCAUGUAC |  |  | 163 | 80.3 |
| UUGCCCAGUACGGCCGCCACUGUGUGCAGGGAGCCCAGGUCCACAUGAGGAUCACCCAUGUACAACAGGACCGGGUACUUGCAAU |  |  | 9.36 | 10.6 |
| UAUCGUCAGACGGCCGCCACUAGAACAUGAGGAUCACCCAUGUAGGUCCUAGAUUCCUCAAUAACUAGGACCGGGUCUGACGAAU |  |  | 140 | 97.3 |
| CGAGUAGGUUCAAUCGAAUAACGGUUUUCGCGAGGACCGGUACGGCCGCCACUCGUGUGAUAUCACACAUGAGGAUCACCCAUGU | 45 | 33.8 |  |  |
| AGAGCAUUGACGGCCGCCACUCGUGUCACAUGAGGAUCACCCAUGUGACGGGUGAUCGCCCGGUUGAGGACCGGGUCAAUGCUCA | 9.69 | 11.4 |  |  |
| CAAAGUUCGUCUCUGGUCCUCUAAUCGGCUCGAGGACCGGUACGGCCGCCACUCGCCCGACAUGAGGAUCACCCAUGUCUGUAAA |  |  | 13.2 | 10.9 |
| AAAACAUGAGGAUCACCCAUGUACAUGGGUCGAGGACCGGUACGGCCGCCACUCGCCGCCCGCCCGCCCGCCACCUCUCCCGCCC | 69.9 | 66.2 |  |  |
| CGAGUGCUGUCGGCCGCCACUGCACAUGAGGAUCACCCAUGUAAAAGCUGGCUGUGACUGGUGUUCAGGACCGGGACAGGGUCUU |  |  | 10.7 | 25.4 |
| AUUCAUGGAAACAUGACAUAGGGAUCUAGCCGAGGACCGGUACGGCCGCCACUCGCUUGGAGGCACAUGAGGAUCACCCAUGUUA | 145 | 48.7 |  |  |
| AUAACGAGUGGUGGAAUACAUGGGUGAUAACGAGGACCGGUACGGCCGCCACUCGAUAACAUGAGGAUCACCCAUGUAAUAAUAA |  |  | 161 | 31.1 |
| AUAAAUAAUAAAUAAAAUAAAGUGGGUGAACGAGGACCGGUACGGCCGCCACUCGGACAUGAGGAUCACCCAUGUCCAUGUGAAA |  |  | 17.2 | 51.2 |
| CUACAUUUGUAGAAACCGGUCAACAUUAUUCGAGGACCGGUACGGCCGCCACUCGUAUCAUUUGAUACAUGAGGAUCACCCAUGU | 19.2 | 22.6 |  |  |
| AGUACAUGAGGAUCACCCAUGUAUCGGUACCGAGGACCGGUACGGCCGCCACUCGCAGGACAUGAGGAUCACCCAUGUGCCGCCG | 18.9 | 23.8 |  |  |
| GCUGUGAAGUCGGCCGCCACUGGUUAGUUUUACCUCAUGUAACAUGAGGAUCACCCAUGUAAUUUCAGGACCGGGACAACAGCAA |  |  | 278 | 852 |
| GUGCCGCAUUCACAUGAGGAUCACCCAUGUCGAGGACCGGUACGGCCGCCACUCGACGUGCUUACAGGUCCUUUACGGCCCAAUA |  |  | 38.1 | 18.8 |
| AACGUCUUGUCGGCCGCCACUGUAUGGUGCGUGACAUGAAACAUGAGGAUCACCCAUGUAGCAUGCAGGACCGGGACAGUGCCAA |  |  | 9.84 | 17.8 |
| GAAUAAGAAUCGGCCGCCACUCACAUGAGGAUCACCCAUGUACAUGAGGAACAUGAAAAUCACCCGAGGACCGGGAUAUAUGUUC |  |  | 70 | 66.9 |
| CUACAUUUGUAGAAACCGGUCAACAUUAUUCGAGGACCGGUACGGCCGCCACUCGUAUAAUUUAAUACAUGAGGAUCACCCAUGU | 14.6 | 15.9 |  |  |
| GGUUACUCUACGGCCGCCACUGUAAAGUAAAGAUUACUGUACAUGACAUGAGGAUCACCCAUGUACAGGACCGGGUAGUGUAACC | 23.1 | 21.5 |  |  |

Reference: the EternaBench riboswitch data
